Source: ChEMBL document CHEMBL1121898, “Potential antiestrogens. Synthesis and evaluation of mammary tumor inhibiting activity of 1,2-dialkyl-1,2-bis(3'-hydroxyphenyl)ethanes” (1981)
Where “and” joins values, the source holds several entries; their conditions need not be identical. Identical values can stand only once. Calls of active or inactive are those of the source.

What was measured:
Rattus norvegicus [1] = organism: Rattus norvegicus; test: Complete remission of DMBA-induced hormone-dependent mammary carcinoma tumors in rats at 36 mg; assay type: functional
Outline: (§1)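 Female SD rats bearing DMBA-induced, hormone-dependent mammary adenocarcinoma, with at least one tumor >140 mm², were grouped in tens. Dosing was sc per kg body weight: a single dose daily Monday–Thursday and a double dose Friday. Ovariectomy served as the comparison arm. Complete remission was defined as a tumor no longer palpable. Body weight and tumor area changes were also recorded.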

Rattus norvegicus [2] = organism: Rattus norvegicus; test: Complete remission of DMBA-induced hormone-dependent mammary carcinoma tumors in rats at 72 mg; assay type: functional; outline: as §1
Rattus norvegicus [3] = organism: Rattus norvegicus; test: Final number of DMBA-induced hormone-dependent mammary carcinoma tumors in rats at 36 mg; assay type: functional
Outline: (§2)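 Sprague-Dawley rats carrying DMBA-induced, hormone-dependent mammary adenocarcinoma, at least one tumor >140 mm², were placed in groups of ten. Compounds were given sc, with doses in mg/kg: a single daily dose Monday to Thursday and a double dose on Friday. Ovariectomy served as a comparator group. New tumors arising during the test were counted.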

Rattus norvegicus [4] = organism: Rattus norvegicus; test: Partial remission of DMBA-induced hormone-dependent mammary carcinoma tumors in rats at 18 mg; assay type: functional
Outline: (§3)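 DMBA-induced, hormone-dependent mammary adenocarcinoma in SD rats. Rats bearing at least one tumor >140 mm² were placed in groups of ten. Compound was given sc as a single dose (mg/kg) daily Monday–Thursday and a double dose on Friday. Tumors were counted at the start and as new tumors; responses were scored as complete remission (not palpable), partial remission (≥50% reduction), no change or progression. Tumor area and body weight were recorded as % change.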

Rattus norvegicus [5] = organism: Rattus norvegicus; test: Partial remission of DMBA-induced hormone-dependent mammary carcinoma tumors in rats at 72 mg; assay type: functional; outline: as §3
Rattus norvegicus [6] = organism: Rattus norvegicus; test: Percent change in body weight DMBA-induced hormone-dependent mammary carcinoma tumors in rats at 18 mg for 7 days; assay type: functional; outline: as §3
Rattus norvegicus [7] = organism: Rattus norvegicus; test: Percent change in body weight DMBA-induced hormone-dependent mammary carcinoma tumors in rats at 72 mg for 7 days; assay type: functional
Rattus norvegicus [8] = organism: Rattus norvegicus; test: Percent change in DMBA-induced hormone-dependent mammary carcinoma tumor area at 36 mg after 28 days; assay type: functional; outline: as §3
Rattus norvegicus [9] = organism: Rattus norvegicus; test: Percent change in DMBA-induced hormone-dependent mammary carcinoma tumor area at 18 mg after 28 days; assay type: functional; outline: as §3
Rattus norvegicus [10] = organism: Rattus norvegicus; test: Partial remission of DMBA-induced hormone-dependent mammary carcinoma tumors in rats at 36 mg; assay type: functional; outline: as §3
Rattus norvegicus [11] = organism: Rattus norvegicus; test: Percent unchanged tumor size of DMBA-induced hormone-dependent mammary carcinoma tumors in rats at 36 mg; assay type: functional
Rattus norvegicus [12] = organism: Rattus norvegicus; test: Percent unchanged tumor size of DMBA-induced hormone-dependent mammary carcinoma tumors in rats at 72 mg; assay type: functional
Rattus norvegicus [13] = organism: Rattus norvegicus; test: Percent unchanged tumor size of DMBA-induced hormone-dependent mammary carcinoma tumors in rats at 18 mg; assay type: functional
Rattus norvegicus [14] = organism: Rattus norvegicus; test: Progression of DMBA-induced hormone-dependent mammary carcinoma tumors in rats at 72 mg; assay type: functional; outline: as §3
Rattus norvegicus [15] = organism: Rattus norvegicus; test: Progression of DMBA-induced hormone-dependent mammary carcinoma tumors in rats at 18 mg; assay type: functional
Rattus norvegicus [16] = organism: Rattus norvegicus; test: Complete remission of DMBA-induced hormone-dependent mammary carcinoma tumors in rats at 18 mg; assay type: functional; outline: as §1
Rattus norvegicus [17] = organism: Rattus norvegicus; test: Initial tumor number of DMBA-induced hormone-dependent mammary carcinoma in rats at 36 mg; assay type: functional; outline: as §3
Rattus norvegicus [18] = organism: Rattus norvegicus; test: Initial tumor number of DMBA-induced hormone-dependent mammary carcinoma in rats at 72 mg; assay type: functional; outline: as §3
MCF7 [19] = test: Inhibition of estrogen receptor positive MCF-7 cell proliferation as percent treated/control cell number after 10 days at 10e-6 M; assay type: functional, Homo sapiens
Outline: (§4)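 MCF-7 cells were grown in McCoy's 5a medium with fetal bovine serum stripped by DCC (0.5 h, 45 °C). Compounds were dissolved in ethanol (final ≤0.5%) and diluted in complete medium. Cells were seeded at 5×10^4 cells/plate. On day 10, three replicate plates per group were counted by Coulter counter, three counts per plate. Percent T/C = test/control. In a retest, compounds were given at 10^-7 M with 17β-estradiol at 10^-7 or 10^-8 M.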

MCF7 [20] = test: Inhibition of estrogen receptor positive MCF-7 cell proliferation as percent treated/control cell number after 10 days at 10e-7 M; assay type: functional, Homo sapiens; outline: as §4
MCF7 [21] = test: Inhibition of estrogen receptor positive MCF-7 cell proliferation as percent treated/control cell number after 10 days at 10e-7 M with 10e-7 M 17-beta-estradiol; assay type: functional, Homo sapiens; outline: as §4
MCF7 [22] = test: Inhibition of estrogen receptor positive MCF-7 cell proliferation as percent treated/control cell number after 10 days at 10e-8 M; assay type: functional, Homo sapiens; outline: as §4
MCF7 [23] = test: Inhibition of estrogen receptor positive MCF-7 cell proliferation as cell number after 10 days at 10e-8 M; assay type: functional, Homo sapiens; outline: as §4
MCF7 [24] = test: Inhibition of estrogen receptor positive MCF-7 cell proliferation as cell number after 10 days at 10e-9 M; assay type: functional, Homo sapiens; outline: as §4
MCF7 [25] = test: Inhibition of estrogen receptor positive MCF-7 cell proliferation as percent treated/control cell number after 10 days at 10e-9 M; assay type: functional, Homo sapiens; outline: as §4
MCF7 [26] = test: Inhibition of estrogen receptor positive MCF-7 cell proliferation as cell number after 10 days at 10e-6 M; assay type: functional, Homo sapiens; outline: as §4
MCF7 [27] = test: Inhibition of estrogen receptor positive MCF-7 cell proliferation as cell number after 10 days at 10e-7 M and 10e-8 M 17-beta-estradiol; assay type: functional, Homo sapiens; outline: as §4
MCF7 [28] = test: Inhibition of estrogen receptor positive MCF-7 cell proliferation as cell number after 10 days at 10e-7 M and 10e-7 M 17-beta-estradiol; assay type: functional, Homo sapiens; outline: as §4
MCF7 [29] = test: (§5) Inhibition of estrogen receptor positive MCF-7 cell proliferation as cell number after 10 days at 10e-7 M; assay type: functional, Homo sapiens; outline: as §4
MCF7 [30] = test: as §5; assay type: functional, Homo sapiens; outline: as §4; remark: listed apart in the source
Rattus norvegicus [31] = organism: Rattus norvegicus; test: Initial tumor number of DMBA-induced hormone-dependent mammary carcinoma in rats at 18 mg; assay type: functional; outline: as §3
Rattus norvegicus [32] = organism: Rattus norvegicus; test: Percent change in DMBA-induced hormone-dependent mammary carcinoma tumor area at 72 mg after 28 days; assay type: functional; outline: as §3
[33] = target: T1, Estrogen receptor (Mus musculus) (UniProt O08537+P19785); test: Antiestrogenic activity in uterotrophic test in mice at 0.1 ug (experiment 1); assay type: functional
T1 sequence (O08537 whole entry, looked up): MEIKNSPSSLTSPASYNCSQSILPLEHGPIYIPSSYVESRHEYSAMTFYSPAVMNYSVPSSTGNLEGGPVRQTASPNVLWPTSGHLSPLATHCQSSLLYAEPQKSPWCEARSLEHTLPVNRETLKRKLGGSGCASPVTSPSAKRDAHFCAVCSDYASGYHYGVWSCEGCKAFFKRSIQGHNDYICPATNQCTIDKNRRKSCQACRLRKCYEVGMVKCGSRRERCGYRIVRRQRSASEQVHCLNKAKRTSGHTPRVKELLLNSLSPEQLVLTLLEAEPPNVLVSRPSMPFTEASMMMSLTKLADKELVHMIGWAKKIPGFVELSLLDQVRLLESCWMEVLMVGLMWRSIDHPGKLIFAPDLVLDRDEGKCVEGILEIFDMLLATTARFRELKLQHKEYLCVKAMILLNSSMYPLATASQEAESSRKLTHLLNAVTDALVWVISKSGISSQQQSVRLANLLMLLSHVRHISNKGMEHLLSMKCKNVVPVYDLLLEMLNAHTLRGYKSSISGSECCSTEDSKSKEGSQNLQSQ
T1 sequence (P19785 whole entry, looked up): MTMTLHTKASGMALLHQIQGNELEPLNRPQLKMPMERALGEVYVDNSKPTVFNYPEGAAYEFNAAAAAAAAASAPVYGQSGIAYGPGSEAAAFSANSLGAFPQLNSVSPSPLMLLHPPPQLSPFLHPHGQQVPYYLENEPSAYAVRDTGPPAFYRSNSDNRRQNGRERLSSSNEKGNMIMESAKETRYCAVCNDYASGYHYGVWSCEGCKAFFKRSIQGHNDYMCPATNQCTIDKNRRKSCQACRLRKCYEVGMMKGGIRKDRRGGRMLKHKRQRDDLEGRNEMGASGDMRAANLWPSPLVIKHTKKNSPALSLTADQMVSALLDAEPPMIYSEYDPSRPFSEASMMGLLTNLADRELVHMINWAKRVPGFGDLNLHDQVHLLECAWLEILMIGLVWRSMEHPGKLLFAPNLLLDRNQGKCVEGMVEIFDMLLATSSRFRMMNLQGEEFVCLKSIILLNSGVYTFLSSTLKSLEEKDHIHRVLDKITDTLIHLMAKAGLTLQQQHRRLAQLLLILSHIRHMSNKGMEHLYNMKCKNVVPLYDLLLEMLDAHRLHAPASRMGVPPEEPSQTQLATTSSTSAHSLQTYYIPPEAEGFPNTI
Outline: (§6)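 Immature female NMRI mice, 20 days old (14.5 ± 1.2 g), randomly grouped 10 per group. Each received a daily sc injection for 3 days of 0.1 mL olive oil solution containing test compound, together with estrone to stimulate uterine growth. Uteri were removed 24 h after the last injection and weighed. Results are reported as % inhibition of the estrone-stimulated uterine weight gain, mean ± SD.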

[34] = target: T1, Estrogen receptor (Mus musculus); test: Antiestrogenic activity in uterotrophic test in mice at 5 ug (experiment 2); assay type: functional; outline: as §6
[35] = target: T1, Estrogen receptor (Mus musculus); test: Antiestrogenic activity in uterotrophic test in mice at 500 ug (experiment 3); assay type: functional; outline: as §6
[36] = target: T1, Estrogen receptor (Mus musculus); test: Antiestrogenic activity in uterotrophic test in mice at 0 ug (experiment 2); assay type: functional; outline: as §6
[37] = target: T1, Estrogen receptor (Mus musculus); test: Antiestrogenic activity in uterotrophic test in mice at 0 ug (experiment 3); assay type: functional; outline: as §6
[38] = target: T1, Estrogen receptor (Mus musculus); test: Antiestrogenic activity in uterotrophic test in mice at 50 ug (experiment 3); assay type: functional; outline: as §6
MCF7 [39] = test: Inhibition of estrogen receptor positive MCF-7 cell proliferation as percent treated/control cell number after 10 days at 10e-7 M with 10e-8 M 17-beta-estradiol; assay type: functional, Homo sapiens; outline: as §4
[40] = target: T1, Estrogen receptor (Mus musculus); test: Estrogenic activity in uterotrophic test in mice; No effect; assay type: functional
Outline: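 Immature (20-day-old) female NMRI mice, 14.5 ± 1.2 g, randomized into groups of 10. Given the test compound sc daily for 3 days in 0.1 mL olive oil. Uteri removed 24 h after the last injection; uterine weight taken as the read-out, means ± SD. Dose in μg.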

[41] = target: T1, Estrogen receptor (Mus musculus); test: Inhibitory activity in mouse uterine weight test at 5 ug (experiment 2); assay type: functional
Outline: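 Antiuterotrophic (Dorfman) assay in immature 20-day-old female NMRI mice, groups of 10. Uterine growth was stimulated with estrone (0.1 μg) and the test compound was given alongside it, sc daily for 3 days in 0.1 mL olive oil. Uteri were taken 24 h after the last dose. Uterine weight is reported as means ± SD and inhibition as % of the estrone-stimulated response.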

[42] = target: T1, Estrogen receptor (Mus musculus); test: Inhibitory activity in mouse uterine weight test at 50 ug (experiment 3); assay type: functional
Outline: (§7)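 Immature female NMRI mice, 20 days old (14.5 ± 1.2 g), in random groups of 10. They received sc injections daily for 3 days of 0.1 mL olive oil containing test compound, with estrone 0.1 μg given to stimulate uterine growth. Uteri were removed 24 h after the last injection and weighed (mean ± SD). Result is percent inhibition of the estrone-stimulated uterine weight gain.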

[43] = target: T1, Estrogen receptor (Mus musculus); test: Inhibitory activity in mouse uterine weight test at 500 ug (experiment 3); assay type: functional; outline: as §7
Rattus norvegicus [44] = organism: Rattus norvegicus; test: Final number of DMBA-induced hormone-dependent mammary carcinoma tumors in rats at 18 mg; assay type: functional; outline: as §2
Rattus norvegicus [45] = organism: Rattus norvegicus; test: Final number of DMBA-induced hormone-dependent mammary carcinoma tumors in rats at 72 mg; assay type: functional; outline: as §2
Rattus norvegicus [46] = organism: Rattus norvegicus; test: Percent change in body weight DMBA-induced hormone-dependent mammary carcinoma tumors in rats at 36 mg for 7 days; assay type: functional
[47] = system: Estrogen receptor (Bos taurus); test: Displacement of [3H]estradiol from calf estrogen receptor

CC(c1cccc(O)c1)C(C)c1cccc(O)c1 (configuration not stated)
Tumors (Rattus norvegicus [1]): 29% | Tumors (Rattus norvegicus [2]): 34% | No. of tumors (Rattus norvegicus [3]): 12 | Tumors (Rattus norvegicus [4]): 11% | Tumors (Rattus norvegicus [5]): 25% | Change (Rattus norvegicus [6]): 2.4% | Change (Rattus norvegicus [7]): 0.9% | Change (Rattus norvegicus [8]): 105% | Change (Rattus norvegicus [9]): 188% | Tumors (Rattus norvegicus [10]): 9% | Tumors (Rattus norvegicus [11]): 38% | Tumors (Rattus norvegicus [12]): 16% | Tumors (Rattus norvegicus [13]): 24% | Tumors (Rattus norvegicus [14]): 25% | Tumors (Rattus norvegicus [15]): 51% | Tumors (Rattus norvegicus [16]): 14% | No. of tumors (Rattus norvegicus [17]): 22 | No. of tumors (Rattus norvegicus [18]): 26 | T/C (MCF7 [19]): 71% | T/C (MCF7 [20]): 92% and 77% | T/C (MCF7 [21]): 107% | T/C (MCF7 [22]): 82% | Cell number (MCF7 [23]): 35900 | Cell number (MCF7 [24]): 39800 | T/C (MCF7 [25]): 91% | Cell number (MCF7 [26]): 32200 | Cell number (MCF7 [27]): 8000 | Cell number (MCF7 [28]): 7100 | Cell number (MCF7 [29]): 6100 | Cell number (MCF7 [30]): 33600 | No. of tumors (Rattus norvegicus [31]): 21 | Change (Rattus norvegicus [32]): 6% | Effect [33]: 38.5 | Effect [34]: 36.5 | Effect [35]: 29 | Effect [36]: 10.5 | Effect [37]: 9.9 | Effect [38]: 34.3 | T/C (MCF7 [39]): 121% | Effect [40]: inactive | inhibition [41]: 7% | inhibition [42]: 12% | inhibition [43]: 31% | No. of tumors (Rattus norvegicus [44]): 16 | No. of tumors (Rattus norvegicus [45]): 22 | Change (Rattus norvegicus [46]): 1.6% | Ka [47]: 1.1e+07 M⁻¹
